A short description of one series: Solubility of DHA-dFdC. Type of series: physicochemical. In a few lines: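 Indirect aqueous solubility used isopropyl myristate (IPM)/water partitioning. Saturated IPM solution was centrifuged (14,000 rpm, 10 min) and the supernatant measured by HPLC after methanol dilution (A1). Water was added at Vwater/VIPM 10, vortexed 5 min, left 15 min and centrifuged (14,000 rpm, 15 min). The IPM layer was re-assayed (A2) and the partition coefficient calculated from A1, A2 and the volume ratio.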

Series [1] has as its system dFdC-sensitive cancer cell lines. The note with it: various dFdC-sensitive cancer cell lines; cited from earlier work.
In a further series the test system is Panc-02 cells. Nature of the series: MTT cytotoxicity assay. Format: cell-based, mouse. The settings on record: Panc-02, high concentrations (10-100 μM). The essentials: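 Cells seeded at 1500/well and left overnight at 37°C, 5% CO2. Treated with serial concentrations of test compound, dFdC, DHA or 1:1 molar dFdC+DHA (lipids in DMSO, dFdC in medium). Exposure: Panc-1-luc 24 h, Panc-02 48 h, BxPC-3 72 h. In a separate Panc-02 run, 10-100 μM for 4 h. Survival read by MTT; IC50 obtained by curve fitting.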

Series [2] relates to Panc-1-luc human pancreatic tumors implanted SC. Nature of the series: Antitumor activity in mice with subcutaneous Panc-1-luc tumors. Format: in vivo, athymic nude mice. The settings on record: IP twice a week; DHA-dFdC 50 mg/kg or molar equivalent doses. In a few lines:
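Male athymic nude mice (6-8 weeks) received SC injections of 5 × 10^6 Panc-1-luc cells in DMEM/Matrigel 1:1 (v/v) in the right flank. At 5-7 mm tumours (day 5), mice were randomised into 5 groups (n = 5-6). Groups got IP test compound at 50 mg/kg or molar equivalents. The vehicle was Tween 80/ethanol/water 1:0.52:8.48 with 5% w/v mannitol (dFdC in 5% mannitol). Dosing was twice weekly, up to six times. Caliper volumes were V = ½ × L1 × L2 × L2.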

The next series has as its system tumor cells in culture. The note with it: many tumor cells in culture; cited from earlier work.
Series [3] concerns orthotopic Panc-1-luc pancreatic tumors. Nature of the series: Antitumor activity in mice with orthotopic Panc-1-luc tumors. Type of series: in vivo, athymic nude mice. The essentials:
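Male athymic nude mice (6-8 weeks) received ~50 μl of Panc-1-luc cells (~2 × 10^7/ml in 1:1 DMEM/Matrigel) into the pancreas under isoflurane anaesthesia. After four weeks, randomised (n = 5-7) to test compound (Tween 80/ethanol/water, 5% w/v mannitol), dFdC at molar equivalent (~0.087 […], 5% mannitol) or untreated. IP twice weekly, seven doses in total. Tumours dissected and weighed 30 days after first dose.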

Another series concerns Panc-1-luc cells. The note with it: cited from earlier work.
Series [4] is described as follows: Pancreatic tissue levels and biodistribution after IV injection. Type of series: in vivo, BALB/c mice. The settings on record: mouse pancreas, IV 75 mg/kg, noncompartmental. The essentials: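 Healthy female BALB/c mice (17-20 weeks) received 75 mg/kg IV in Tween 80/ethanol/5% mannitol aqueous solution. Mice were euthanized at six time points from 5 to 300, n = 3-4 each. Pancreas was homogenized, extracted with ethyl acetate and analysed by HPLC: methanol/1% acetic acid 85:15, 1.2 ml/min, detection 300 nm.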

For series [5] the following is noted: cited from earlier work.

Values after ≈ are worked out from the molar mass of the structure shown.

Turning to `CCCCCCCCCCCCCCCCCC(=O)Nc1ccn(C2OC(CO)C(O)C2(F)F)c(=O)n1` (centres unmarked) [4-(N)-stearoyl dFdC], the Solubility in water in the series “Solubility of DHA-dFdC” (direct method) is 1.38 ± 1.60 µg/mL (≈ 2.61 µM); in “Solubility of DHA-dFdC” (indirect method (IPM/water partitioning), room temperature) it was 1.39 ± 0.10 µg/mL (≈ 2.62 µM). The “Cytotoxicity compared with dFdC” value in [1] is listed as “not significantly more cytotoxic than dFdC”.
In the case of `CC/C=C\C/C=C\C/C=C\C/C=C\C/C=C\C/C=C\CCC(=O)O` [DHA, Cis-4,7,10,13,16,19-docosahexaenoic acid], the “Cytotoxicity after 4 hours of coincubation” value with Panc-02 cells was “did not show significant cytotoxicity”. For the same molecule, in [2], the “Tumor growth compared with vehicle control” value is “did not significantly inhibit the tumor growth”.
As to `CC/C=C\C/C=C\C/C=C\C/C=C\C/C=C\C/C=C\CCC(=O)O[C@@H](C(=O)O[C@H]1C[C@@]2(O)[C@@H](OC(=O)c3ccccc3)[C@@H]3[C@]4(OC(C)=O)CO[C@@H]4C[C@H](O)[C@@]3(C)C(=O)[C@H](OC(C)=O)C(=C1C)C2(C)C)[C@@H](NC(=O)c1ccccc1)c1ccccc1` [DHA-paclitaxel conjugate], the “Cytotoxicity compared with paclitaxel” value in the series with tumor cells in culture is on record as “not more cytotoxic than paclitaxel alone”.
On to `Cl.Nc1ccn([C@@H]2O[C@H](CO)[C@@H](O)C2(F)F)c(=O)n1` [dFdC, 2′, 2′-difluorodeoxycytidine HCl], for which the Tumor growth result in series [3] (IP twice a week, DHA-dFdC 50 mg/kg, dFdC molar equivalent) is on record as “did not show significant activity”. For the same molecule, the “Cleaved lamin-A positive staining in tumors” value in [3] (compared with untreated mice) is listed as “not different from that in mice that were left untreated”. Moreover, the “Sensitivity of Panc-1 tumor cells” value in the series with Panc-1-luc cells was “resistant”. The “AUC0 -∞ in pancreas” value in series [4] is 787.71 µg·min/g. The “Tumor growth compared with vehicle control” value in [2] is “did not significantly inhibit the tumor growth”. Further, in series [5] (after intravenous administration), the “Loss of dFdC by deamination” value was “about 90%”. In series [5], the “Administered dFdC excreted in the urine” value is “More than 99%” and the “Unchanged dFdC in the urine” value is on record as 5%.
